The values that follow come from ChEMBL document CHEMBL4007405 (J Med Chem, 2017).

For data set [1], the target named is T1, Lethal factor (Bacillus anthracis, UniProt P15917).
T1 sequence (P15917 whole entry): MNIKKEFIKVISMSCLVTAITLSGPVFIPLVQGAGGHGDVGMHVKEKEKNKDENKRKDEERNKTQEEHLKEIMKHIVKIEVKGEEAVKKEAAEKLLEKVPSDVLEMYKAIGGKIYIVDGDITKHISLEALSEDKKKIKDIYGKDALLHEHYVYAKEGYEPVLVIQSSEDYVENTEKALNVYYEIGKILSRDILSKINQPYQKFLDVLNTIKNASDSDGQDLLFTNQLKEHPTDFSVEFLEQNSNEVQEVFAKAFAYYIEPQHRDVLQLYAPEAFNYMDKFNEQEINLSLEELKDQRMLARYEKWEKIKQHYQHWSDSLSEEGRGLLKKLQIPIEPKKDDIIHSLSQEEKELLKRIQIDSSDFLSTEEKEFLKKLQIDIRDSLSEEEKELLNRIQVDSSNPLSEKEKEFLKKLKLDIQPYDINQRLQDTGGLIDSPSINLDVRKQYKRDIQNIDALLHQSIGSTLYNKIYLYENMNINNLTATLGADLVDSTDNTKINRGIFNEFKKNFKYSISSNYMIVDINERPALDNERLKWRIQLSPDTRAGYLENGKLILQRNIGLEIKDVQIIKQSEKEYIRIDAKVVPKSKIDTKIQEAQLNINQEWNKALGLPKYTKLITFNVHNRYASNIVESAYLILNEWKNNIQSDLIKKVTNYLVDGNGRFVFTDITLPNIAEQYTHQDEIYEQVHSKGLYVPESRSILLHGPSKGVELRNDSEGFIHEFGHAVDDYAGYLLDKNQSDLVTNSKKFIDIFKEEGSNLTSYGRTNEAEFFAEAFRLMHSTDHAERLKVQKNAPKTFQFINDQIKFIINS

Data set [2] has as its target Disintegrin and metalloproteinase domain-containing protein 17 (Homo sapiens) (UniProt P78536). Briefly: Inhibition of recombinant human glycosylated his-tagged TACE catalytic domain (233 to 477 residues) assessed as inhibition of proteolytic activity preincubated for 30 mins prior to addition of Mca-Pro-Leu-Ala-Gln-Ala-Val-Dpa-Arg-Ser-Ser-Ser-Arg-NH2 as substrate measured every 2 mins for 3 hrs by fluorescence analysis. In short, it runs like this:
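TACE catalytic domain (233-477) at 2 nM in 2.5 μM ZnCl2, 25 mM Tris-HCl, pH 8.0. Preincubated with peptide from 1 nM to 10 μM for 30 min at room temperature. Fluorogenic Mca/Dpa substrate then added to a final 3 μM. Fluorescence read every 2 min for 3 h (excitation 320 nm, emission 405 nm). Initial velocities fitted to log(inhibitor)–response with variable Hill slope.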

The target in data set [3] is T2, Lethal factor (Bacillus anthracis) (UniProt P15917).
T2 sequence (whole entry): T1 sequence (P15917 whole entry)
Briefly: (§1) Inhibition of Bacillus anthracis lethal factor protease preincubated for 30 mins prior to addition of substrate containing fluorescent proteins CyPet and YPet measured every 2 mins for 3 hrs by FRET assay. Summed up: (§2)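 Preincubated with peptide from 1 nM to 10 μM for 30 min at room temperature. CyPet–YPet substrate (LF consensus sequence with (GGS)6 linkers) then added to a final 10 nM. FRET read every 2 min for 3 h with excitation at 405 nm and emission ratio It/I0 at 535 nm. Initial velocities fitted to log(inhibitor)–response with variable Hill slope. Run in triplicate.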

The target in data set [4] is T1, Lethal factor. The description is as §1. In short, it runs like this:
as §2

The subject of data set [5] is HeLa. As to the kind of experiment: Cytotoxicity against human HeLa cells up to 100 uM after 48 hrs by MTT assay. Type of data set: cell-based. Summed up: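 HeLa cells grown in DMEM with 10% FBS, penicillin and streptomycin at 37° C, 5% CO2. About 3 × 10^3 cells per well were seeded for 24 h, washed with PBS, then exposed to peptides in DMEM/10% FBS for 48 h at 37° C. MTT was added for 2 h and formazan dissolved in DMSO. Absorbance read at 595 nm with 670 nm background subtracted.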
In general terms: Formazan colour is commonly taken as a measure of viable cells.

The term IC50 denotes the concentration that inhibits the measured activity by half.

Molecules are shown by their SMILES. Positions of bridges follow the written chain, without caps; N, C: chain ends. Residues, ends and D or L forms follow the SMILES beside them.

Chain of Disintegrin and metalloproteinase domain-containing protein 17 (Homo sapiens) (P78536 whole entry, the tested form may be a part): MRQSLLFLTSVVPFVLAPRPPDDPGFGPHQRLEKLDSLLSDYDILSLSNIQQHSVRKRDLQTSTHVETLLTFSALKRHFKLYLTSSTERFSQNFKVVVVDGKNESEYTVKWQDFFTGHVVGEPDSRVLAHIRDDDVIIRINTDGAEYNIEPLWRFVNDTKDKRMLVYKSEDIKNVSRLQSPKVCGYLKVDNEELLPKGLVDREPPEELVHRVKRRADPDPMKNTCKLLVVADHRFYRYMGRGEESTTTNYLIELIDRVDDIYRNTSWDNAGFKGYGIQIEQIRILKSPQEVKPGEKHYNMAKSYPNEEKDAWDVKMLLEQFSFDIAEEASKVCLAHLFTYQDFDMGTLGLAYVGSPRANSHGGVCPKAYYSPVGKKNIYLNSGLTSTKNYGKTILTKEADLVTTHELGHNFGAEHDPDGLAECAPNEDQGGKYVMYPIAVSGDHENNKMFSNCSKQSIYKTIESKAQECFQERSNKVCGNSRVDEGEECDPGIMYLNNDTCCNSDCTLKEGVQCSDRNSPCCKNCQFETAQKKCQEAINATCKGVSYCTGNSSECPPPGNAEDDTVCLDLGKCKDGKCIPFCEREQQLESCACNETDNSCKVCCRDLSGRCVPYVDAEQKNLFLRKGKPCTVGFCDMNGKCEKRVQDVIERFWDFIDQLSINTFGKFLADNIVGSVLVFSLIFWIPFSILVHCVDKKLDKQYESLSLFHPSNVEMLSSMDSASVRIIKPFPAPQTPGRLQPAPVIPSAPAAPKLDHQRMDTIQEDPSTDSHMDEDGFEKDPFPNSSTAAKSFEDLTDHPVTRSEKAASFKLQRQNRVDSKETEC

With `CC[C@H](C)[C@@H]1NC(=O)[C@@H]2CSSC[C@H](NC(=O)[C@H](CCCNC(=N)N)NC(=O)[C@@H]3CSSC[C@H](NC1=O)C(=O)N[C@@H]([C@@H](C)O)C(=O)N[C@@H](CCCNC(=N)N)C(=O)NCC(=O)N[C@@H](Cc1ccccc1)C(=O)N3)C(=O)N[C@@H](CC(C)C)C(=O)N[C@H]1CSSC[C@H](NC(=O)[C@H](C(C)C)NC(=O)CNC(=O)[C@H](CCCNC(=N)N)NC(=O)[C@H](CCCNC(=N)N)NC1=O)C(=O)N[C@@H](CCCNC(=N)N)C(=O)N2` (cyclo(GFCRCLCRRGVCRCICTR); disulfide 3-16, 5-14, 7-12), the values for the IC50 in data set [1] and in data set [4] were 1.06 µM and 0.39 µM, respectively. For the same molecule, the inhibition result in data set [2] and in data set [3] was “Dose-dependent effect” in each case. For the same molecule, in data set [5], the Activity result is given as “Non-Toxic”.
